# In ChEMBL document CHEMBL1124260, “Synthesis and antitumor activity of quaternary ellipticine glycosides, a series of novel and highly active antitumor agents” (1988):
# Key:
# Mus musculus [1] = assay: Number of survivors out of 6 ip implanted EAC leukemia mouse tested after 80 days at 10 mg/kg; format: functional; settings: route intraperitoneal
# Summary of the method: (§1)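 Drug dissolved and diluted in saline just before use, given ip for 5 consecutive days starting 24 h after implant. Six mice per dose. Survivors counted at 80 days; ILS % taken from mean survival time of treated vs control mice.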
# Mus musculus [2] = assay: Number of survivors out of 6 ip implanted EAC leukemia mouse tested after 80 days at 20 mg/kg; format: functional; settings: route intraperitoneal; summary of the method: as §1
# Mus musculus [3] = assay: Number of survivors out of 6 ip implanted EAC leukemia mouse tested after 80 days at 40 mg/kg; format: functional; settings: route intraperitoneal; summary of the method: as §1
# Mus musculus [4] = assay: Number of survivors out of 6 ip implanted L1210 leukemia in mouse after ip administration of 10 mg/kg after 80 days; format: functional; settings: route intraperitoneal
# Summary of the method: (§2)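 Female BDF1 mice implanted ip with ascitic fluid holding 10^5 L1210 cells. Saline-dissolved drug given ip daily on days 1-5, starting 24 h after implant. Six mice per dose group, followed 80 days. Survivors/total counted at day 80; ILS % from mean survival time vs controls.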
# Mus musculus [5] = assay: Number of survivors out of 6 ip implanted L1210 leukemia in mouse after ip administration of 20 mg/kg after 80 days; format: functional; settings: route intraperitoneal; summary of the method: as §2
# Mus musculus [6] = assay: Effect on ip implanted sarcoma 180 by ip administration for 5 days at 20 mg/kg was measured as increase in mean life span; format: functional; settings: Sarcoma-180, ip, 120 h, route intraperitoneal
# Summary of the method: (§3)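 Saline-dissolved drug was dosed ip daily for 5 consecutive days starting 24 h later. Readout was ILS % (mean survival time of treated vs control) over an 80-day observation.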
# Mus musculus [7] = assay: Effect on ip implanted sarcoma 180 by ip administration for 5 days at 40 mg/kg was measured as increase in mean life span; format: functional; settings: Sarcoma-180, ip, 120 h, route intraperitoneal; summary of the method: as §3
# Mus musculus [8] = assay: Antitumor activity against ip implanted L1210 leukemia in mouse after ip administration of 1.25 mg/kg for 5 days expressed as increase in mean life span; format: functional; settings: 120 h, route intraperitoneal
# Summary of the method: (§4)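 Drug was dissolved in 0.9% NaCl, diluted just before use and given ip once daily for 5 consecutive days, starting 24 h after transplant. ILS % = mean survival time of treated vs control mice, observed for 80 days.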
# Mus musculus [9] = assay: Number of survivors out of 6 ip implanted P388 leukemia in mouse after ip administration of 10 mg/kg after 80 days; format: functional; settings: route intraperitoneal
# Summary of the method: (§5)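 P388 leukemia, 10^6 ascitic cells implanted ip in female BDF1 mice. Drug in saline given ip for 5 consecutive days from 24 h after transplant. Groups of six per dose level. Survivors/total recorded at the 80-day end of observation; ILS % from treated/control mean survival time.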
# Mus musculus [10] = assay: Number of survivors out of 6 ip implanted P388 leukemia in mouse after ip administration of 20 mg/kg after 80 days; format: functional; settings: route intraperitoneal; summary of the method: as §5
# Mus musculus [11] = assay: Number of survivors out of 6 ip implanted P388 leukemia in mouse after ip administration of 5 mg/kg after 80 days; format: functional; settings: route intraperitoneal; summary of the method: as §5
# Mus musculus [12] = assay: Number of survivors out of 6 ip implanted sarcoma 180 leukemia mouse tested after 80 days at 40 mg/kg; format: functional; settings: route intraperitoneal; summary of the method: as §1
# Mus musculus [13] = assay: Effect on ip implanted EAC by ip administration for 5 days at 10 mg/kg was measured as increase in mean life span; format: functional; settings: 120 h, route intraperitoneal
# Summary of the method: (§6)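 Drug in 0.9% NaCl was given ip for 5 consecutive days from 24 h after inoculation. ILS % came from treated vs control mean survival time, followed for 80 days.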
# Mus musculus [14] = assay: Antitumor activity against ip implanted L1210 leukemia in mouse after ip administration of 10 mg/kg for 5 days expressed as increase in mean life span; format: functional; settings: Mus musculus, L1210, ip, 120 h, route intraperitoneal; summary of the method: as §4
# Mus musculus [15] = assay: Antitumor activity against ip implanted L1210 leukemia in mouse after ip administration of 20 mg/kg for 5 days expressed as increase in mean life span; format: functional; settings: 120 h, route intraperitoneal; summary of the method: as §4
# Mus musculus [16] = assay: Antitumor activity against ip implanted L1210 leukemia in mouse after ip administration of 30 mg/kg for 5 days expressed as increase in mean life span; format: functional; settings: Mus musculus, L1210, ip, 120 h, route intraperitoneal; summary of the method: as §4
# Mus musculus [17] = assay: Antitumor activity against ip implanted L1210 leukemia in mouse after ip administration of 40 mg/kg for 5 days expressed as increase in mean life span; format: functional; settings: 120 h, route intraperitoneal; summary of the method: as §4
# Mus musculus [18] = assay: Antitumor activity against ip implanted L1210 leukemia in mouse after ip administration of 5 mg/kg for 5 days expressed as increase in mean life span; format: functional; settings: Mus musculus, L1210, ip, 120 h, route intraperitoneal; summary of the method: as §4
# Mus musculus [19] = assay: Antitumor activity against ip implanted P388 leukemia in mouse after ip administration of 1.25 mg/kg for 5 days expressed as increase in mean life span; format: functional; settings: 120 h, route intraperitoneal
# Summary of the method: (§7)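 Saline-dissolved drug was given ip daily for 5 consecutive days, beginning 24 h post-transplant. ILS % was calculated from treated vs control mean survival time over an 80-day observation period.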
# Mus musculus [20] = assay: Antitumor activity against ip implanted P388 leukemia in mouse after ip administration of 10 mg/kg for 5 days expressed as increase in mean life span; format: functional; settings: 120 h, route intraperitoneal; summary of the method: as §7
# Mus musculus [21] = assay: Antitumor activity against ip implanted P388 leukemia in mouse after ip administration of 20 mg/kg for 5 days expressed as increase in mean life span; format: functional; settings: 120 h, route intraperitoneal; summary of the method: as §7
# Mus musculus [22] = assay: Antitumor activity against ip implanted P388 leukemia in mouse after ip administration of 40 mg/kg for 5 days expressed as increase in mean life span; format: functional; settings: 120 h, route intraperitoneal; summary of the method: as §7
# Mus musculus [23] = assay: Antitumor activity against ip implanted P388 leukemia in mouse after ip administration of 5 mg/kg for 5 days expressed as increase in mean life span; format: functional; settings: 120 h, route intraperitoneal; summary of the method: as §7
# Mus musculus [24] = assay: Number of survivors out of 6 ip implanted L1210 leukemia mouse, tested after 80 days at 30 mg/kg; format: functional; settings: route intraperitoneal; summary of the method: as §2
# Mus musculus [25] = assay: Effect on ip implanted EAC by ip administration for 5 days at 20 mg/kg was measured as increase in mean life span; format: functional; settings: 120 h, route intraperitoneal; summary of the method: as §6
# Mus musculus [26] = assay: Effect on ip implanted EAC by ip administration for 5 days at 40 mg/kg was measured as increase in mean life span; format: functional; settings: 120 h, route intraperitoneal; summary of the method: as §6
# Mus musculus [27] = assay: Effect on ip implanted EAC by ip administration for 5 days at 5 mg/kg was measured as increase in mean life span; format: functional; settings: 120 h, route intraperitoneal; summary of the method: as §6
# Mus musculus [28] = assay: Effect on ip implanted sarcoma 180 by ip administration for 5 days at 10 mg/kg was measured as increase in mean life span; format: functional; settings: Sarcoma-180, ip, 120 h, route intraperitoneal; summary of the method: as §3
# Mus musculus [29] = assay: Inhibition of sc implanted syngeneic colon 38 carcinoma by ip administration at 20 mg/kg on 1, 3, 5, 7, 9 days measured as inhibition ratio; format: functional; settings: route subcutaneous
# Summary of the method: (§8)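 Tumor homogenate (70 mg) implanted into the axillary region of female BDF1 mice. Drug dissolved in 0.9% NaCl and diluted with saline just before use, then given ip on days 1, 3, 5, 7 and 9. Tumor length and width were measured by caliper on day 20 after inoculation and converted to estimated weight. Result reported as treated vs control tumor weight, T/C %.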
# Mus musculus [30] = assay: Inhibition of sc implanted syngeneic colon 38 carcinoma by ip administration at 30 mg/kg on 1, 3, 5, 7, 9 days measured as inhibition ratio; format: functional; settings: route intraperitoneal; summary of the method: as §8
# Mus musculus [31] = assay: Number of survivors out of 6 ip implanted P388 leukemia in mouse after iv administration of 16 mg/kg after 80 days
# Mus musculus [32] = assay: Effect on ip implanted syngeneic B16 melanoma by ip administration of 20 mg/kg for 9 days measured as increase in mean life span; settings: 216 h
# Mus musculus [33] = assay: Effect on ip implanted syngeneic B16 melanoma by ip administration for 9 days at 5 mg/kg was measured as increase in mean life span; settings: 216 h
# Mus musculus [34] = assay: Effect on ip implanted syngeneic B16 melanoma by ip administration for 9 days at 10 mg/kg was measured as increase in mean life span; settings: 216 h
# Mus musculus [35] = assay: Effect on ip implanted syngeneic B16 melanoma by ip administration for 9 days at 2.5 mg/kg was measured as increase in mean life span; settings: 216 h
# Mus musculus [36] = assay: Antitumor activity against ip implanted P388 leukemia in mouse after iv administration of 8 mg/kg for 5 days expressed as increase in mean life span; settings: 120 h
# Mus musculus [37] = assay: Antitumor activity against ip implanted L1210 leukemia in mouse after iv administration of 8 mg/kg for 5 days expressed as increase in mean life span; settings: 120 h
# Mus musculus [38] = assay: Antitumor activity against ip implanted P388 leukemia in mouse after iv administration of 16 mg/kg for 5 days expressed as increase in mean life span; settings: 120 h
# Mus musculus [39] = assay: Antitumor activity against ip implanted L1210 leukemia in mouse after iv administration of 16 mg/kg for 5 days expressed as increase in mean life span; settings: 120 h
# Mus musculus [40] = assay: Number of survivors out of 6 ip implanted L1210 leukemia mouse tested after 80 days at 60 mg/kg; format: functional; settings: route intraperitoneal; summary of the method: as §2
# Mus musculus [41] = assay: Antitumor activity against ip implanted L1210 leukemia in mouse after ip administration of 60 mg/kg for 5 days expressed as increase in mean life span; format: functional; settings: 120 h, route intraperitoneal; summary of the method: as §4
compound,measurement,setting,value
Cc1c2cc[n+]([C@@H]3O[C@H](CO)[C@H](O)[C@H]3O)cc2c(C)c2c1[nH]c1ccc(O)cc12.[Cl-],Cures,Mus musculus [1],2
same,Cures,Mus musculus [2],3
same,Cures,Mus musculus [3],5
same,Cures,Mus musculus [4],1
same,Cures,Mus musculus [5],1
same,ILS at 20 mg/kg,Mus musculus [6],> 318%
same,ILS at 40 mg/kg,Mus musculus [7],> 335%
same,ILS at 1.25 mg/kg,Mus musculus [8],55%
same,Cures,Mus musculus [9],2
same,Cures,Mus musculus [10],5
same,Cures,Mus musculus [11],3
same,Cures,Mus musculus [12],2
same,ILS at 10 mg/kg,Mus musculus [13],> 318%
same,ILS at 10 mg/kg,Mus musculus [14],> 272%
same,ILS at 20 mg/kg,Mus musculus [15],> 244%
same,ILS at 30 mg/kg,Mus musculus [16],> 682%
same,ILS at 40 mg/kg,Mus musculus [17],59%
same,ILS at 5 mg/kg,Mus musculus [18],73%
same,ILS at 1.25 mg/kg,Mus musculus [19],110%
same,ILS at 10 mg/kg,Mus musculus [20],> 376%
same,ILS at 20 mg/kg,Mus musculus [21],> 628%
same,ILS at 40 mg/kg,Mus musculus [22],112%
same,ILS at 5 mg/kg,Mus musculus [23],> 418%
same,Cures,Mus musculus [24],4
same,ILS at 20 mg/kg,Mus musculus [25],> 380%
same,ILS at 40 mg/kg,Mus musculus [26],> 501%
same,ILS at 5 mg/kg,Mus musculus [27],125%
same,ILS at 10 mg/kg,Mus musculus [28],69%
same,T/C,Mus musculus [29],36%
same,T/C,Mus musculus [30],2%
same,Cures,Mus musculus [31],2
same,ILS at 20 mg/kg,Mus musculus [32],52%
same,ILS at 5 mg/kg,Mus musculus [33],42%
same,ILS at 10 mg/kg,Mus musculus [34],64%
same,ILS at 2.5 mg/kg,Mus musculus [35],38%
same,ILS at 8 mg/kg,Mus musculus [36],122%
same,ILS at 8 mg/kg,Mus musculus [37],102%
same,ILS at 16 mg/kg,Mus musculus [38],> 417%
same,ILS at 16 mg/kg,Mus musculus [39],168%
CC(=O)OC1C(C)OC([n+]2ccc3c(C)c4[nH]c5ccc(O)cc5c4c(C)c3c2)C(OC(C)=O)C1OC(C)=O.[Br-] (stereo unspecified),Cures,Mus musculus [40],0
same,ILS at 60 mg/kg,Mus musculus [41],89%
